These results are taken from ChEMBL document CHEMBL3526035, “Role of the intestinal peptide transporter PEPT1 in oseltamivir absorption: in vitro and in vivo studies” (Drug Metab Dispos, 2012).

Data set [1] in a line: Tmax in adult fasted Sprague-Dawley rat at 30 mg/kg, po administered as water solution by HPLC-tandem mass spectrometry. The note with it: in vivo. The arrangement: dose 30 mg/kg, route oral. The class given is ADME, organism-based. The essentials:
(§1)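 Male Sprague-Dawley rats (7–8 weeks, 243–283 g) had jugular-vein cannulas and 3 days' recovery. Fasting ran from 6 h predose through the 6 h study. Three rats per vehicle received 30 mg/kg oral (10 ml/kg). Blood was sampled 0.25–6 h into K2EDTA tubes with dichlorvos. Plasma was assayed by HPLC-MS/MS (0.1–500 µg/l). Tmax was read graphically (noncompartmental).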

Data set [2] is described as follows: AUC(0 to 5 hrs) in juvenile fasted Sprague-Dawley rat at 30 mg/kg, po administered as water solution by HPLC-tandem mass spectrometry. The class given is ADME, organism-based. The arrangement: time < 5 hr, dose 30 mg/kg, route oral. The note with it: plasma. A digest of the protocol: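 7-day-old Sprague-Dawley pups (9.7-18.9 g, both sexes), 15 per group. Given 30 mg/kg by oral gavage (10 ml/kg); breast-fed pups stayed with dams, fasted pups were removed 8 h before dosing. Blood taken by cardiac puncture under isoflurane at 0.25, 0.5, 1, 2 and 5 h, n=3 per time point (composite design). Dichlorvos-treated plasma assayed by LC-MS/MS; AUC0-5h by noncompartmental analysis.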

Data set [3] in a line: Tmax in adult fasted Sprague-Dawley rat at 30 mg/kg, po administered as 125 mM aqueous Gly-Sar solution by HPLC-tandem mass spectrometry. The class given is ADME, organism-based. The arrangement: dose 30 mg/kg, route oral. The note with it: in vivo. A digest of the protocol: as §1
Data set [4] is described as follows: Drug uptake in CHOK1 cells expressing human PEPT1 at 100 uM at pH 4 to 8 after 10 mins by HPLC coupled with radiodetection analysis. The class given is ADME, cell-based, Cricetulus griseus. The note with it: chinese hamster, cho-k1, pH 4, 10 min. The essentials:
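pH series from 4 to 8: CHO-PEPT1 and CHO-K1 cells were exposed to 100 µM [14C]oseltamivir (or 2 µM [3H]Gly-Sar) in KH/MES buffer, with pH readjusted after substrate addition, for 10 min at 37°C. Then quench in ice-cold PBS-BSA, Triton X-100 lysis and scintillation counting normalized to protein. Three independent experiments.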

The nature of data set [5]: Drug uptake in CHOK1 cells expressing human PEPT1 at 100 uM after 10 mins by HPLC coupled with radiodetection analysis in presence of PEPT1 inhibitor valacyclovir. The class given is ADME, cell-based, Cricetulus griseus. The note with it: chinese hamster, cho-k1, 10 min. A digest of the protocol: (§2)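 CHO-PEPT1 and parental CHO-K1 cells were washed in KH/MES buffer, then incubated 10 min at 37°C, pH 6, with 100 µM [14C]oseltamivir alone or with 20 mM of the inhibitor. The pH was readjusted after additions. Uptake was quenched with ice-cold PBS-BSA and cells were washed and lysed in 1% Triton X-100. Lysate radioactivity was normalized to BCA protein. Three experiments on separate days, triplicate wells.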

The nature of data set [6]: Drug uptake in CHOK1 cells at 100 uM after 10 mins by HPLC coupled with radiodetection analysis in presence of PEPT1 inhibitor cefadroxil. The class given is ADME, cell-based, Cricetulus griseus. The note with it: chinese hamster, cho-k1, 10 min. The essentials:
(§3)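 CHO-K1 cells held in KH buffer at pH 6. Incubated 10 min with [14C]oseltamivir at 100 μM, either with 20 mM Trp-Gly, valacyclovir or cefadroxil, or at 4°C (on ice) against 37°C. Quenched with ice-cold PBS-0.2% BSA, washed, lysed in 1% Triton X-100 at 60°C. Lysate counted by scintillation and normalised to BCA protein. Three experiments, each point in triplicate.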

Data set [7] can be described thus: Drug uptake in CHOK1 cells at 100 uM after 10 mins by HPLC coupled with radiodetection analysis in presence of PEPT1 inhibitor valacyclovir. The class given is ADME, cell-based, Cricetulus griseus. The note with it: chinese hamster, cho-k1, 10 min. The essentials: as §3
Data set [8] can be described thus: Drug uptake in CHOK1 cells at 100 uM after 10 mins by HPLC coupled with radiodetection analysis in presence of PEPT1 inhibitor Trp-Gly. The class given is ADME, cell-based, Cricetulus griseus. The note with it: chinese hamster, cho-k1, 10 min. A digest of the protocol:
as §3

Data set [9] in a line: Drug uptake in CHOK1 cells at 100 uM at 4 degC after 10 mins by HPLC coupled with radiodetection analysis. The note with it: chinese hamster, cho-k1, 10 min. The class given is ADME, cell-based, Cricetulus griseus. The essentials:
as §3

Data set [10] in a line: Drug uptake in CHOK1 cells expressing human PEPT1 at 100 uM at 4 degC after 10 mins by HPLC coupled with radiodetection analysis. The class given is ADME, cell-based, Cricetulus griseus. The note with it: chinese hamster, cho-k1, 10 min. The essentials: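 100 µM [14C]oseltamivir was incubated with CHO-PEPT1 and CHO-K1 cells for 10 min in KH/MES buffer pH 6, on ice (4°C) or on a 37°C block. Uptake was stopped with ice-cold PBS-BSA, cells were washed and lysed in Triton X-100, and radioactivity was counted per mg protein (BCA). Three independent experiments.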

Data set [11] can be described thus: Drug uptake in CHOK1 cells expressing human PEPT1 at 100 uM after 10 mins by HPLC coupled with radiodetection analysis in presence of PEPT1 inhibitor Trp-Gly. The class given is ADME, cell-based, Cricetulus griseus. The note with it: chinese hamster, cho-k1, 10 min. The essentials: as §2
The nature of data set [12]: Drug uptake in CHOK1 cells at 100 uM at pH 4 to 8 after 10 mins by HPLC coupled with radiodetection analysis. The class given is ADME, cell-based, Cricetulus griseus. The note with it: chinese hamster, cho-k1, pH 4, 10 min. A digest of the protocol:
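[14C]oseltamivir at 100 μM incubated with CHO-K1 cells for 10 min at 37°C in KH buffer over pH 4-8, with pH readjusted after compound addition. Washed cells were lysed in Triton X-100, radioactivity counted and normalised to protein. Three independent experiments, each run in triplicate.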

The nature of data set [13]: Drug uptake in CHOK1 cells expressing human PEPT1 at 100 uM after 10 mins by HPLC coupled with radiodetection analysis in presence of PEPT1 inhibitor cefadroxil. The class given is ADME, cell-based, Cricetulus griseus. The note with it: chinese hamster, cho-k1, 10 min. A digest of the protocol: as §2

Usually Tmax stands for the time at which the peak concentration occurs. Broadly, the AUC(0-t) is the area under the concentration-time curve up to a stated or last time point. Take `CCC(CC)O[C@@H]1C=C(C(=O)O)C[C@H](N)[C@H]1NC(C)=O` [OSELTAMIVIR CARBOXYLATE]: the time to peak (Tmax) in data set [1] worked out at 64.8 min; in [3] it was 70.2 min. The compound also gave an AUC(0-t) at 5 h in data set [2] of 12100 ng·h/mL.

For `CCOC(=O)C1=C[C@@H](OC(CC)CC)[C@H](NC(C)=O)[C@@H](N)C1` [OSELTAMIVIR], the Drug uptake entry in data set [4] was “Active”; in [5] it was “Not Active”; in data set [6], “Not Active”; in [7] it was “Not Active”; in data set [8] it was “Not Active”; in data set [9] it was “Not Active”. For the same compound, the Drug uptake result is “Not Active” in data set [10], “Not Active” in [11], “Active” in data set [12] and “Not Active” in data set [13]. For the same compound, the figures for the time to peak (Tmax) in data set [1] and in data set [3] were 49.8 min and 15 min, respectively. Further, the AUC(0-t) at 5 h in data set [2] turned out to be 29500 ng·h/mL.
